Yeast growth tox = Inhibits yeast growth, turbidity readout; S. cerevisiae wild-type growth, A595 turbidity, 16 h; growth inhibition, % at 25 µM (by protocol); 0.3% of 30,000 active; AID 685;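 active = mutant and wild-type yeast strains alike exhibit over 30% growth inhibition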;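 note: 0% = untreated cell controls and 100% = YPD media blanks without cells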
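Schedule: 16 h growth with compound, 30 °C. System: yeast, wild-type or eIF2Bepsilon-R284H mutant. Doses: one dose, 25 µM compound[…]. Buffer or medium: YPD. Signal: turbidity measured as absorbance at 595 nm. Read-out basis: growth inhibition (%) versus cell controls and blanks.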
Yeast eIF2B = eIF2B (yeast) activity modulation | S. cerevisiae eIF2B-epsilon R284H, GCN4-lacZ luminescence | inhibition, % at 25 µM (by protocol) | 0.91% of 27,000 active | AID 688;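 active = mutant luminescence inhibited past about 50% while wild type luminescence and mutant growth stay under set limits, limit read from the data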
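Material – yeast eIF2B-epsilon R284H mutant carrying GCN4–beta-galactosidase fusion · Medium – YPD yeast growth medium · Compound – one concentration, 25 µM, 0.25% DMSO · Times – 16 h at 30 °C exposure · Signal – Beta-Glo luminescence plus absorbance at 595 nm · Read-out – % inhibition of reporter signal and growth versus controls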
The depositor's hits bear a star; u = inconclusive; x = not tested or not shown. Sampled rows, rich in hits. Any-hit rate of the full collection: about 1.1%.

SMILES | Yeast growth tox | Yeast eIF2B
O=C1c2ccccc2C(=O)C1c1ccncc1 | 20 | 67*
N#Cc1c(N2CCOCC2)nc(-c2ccco2)c2c1CCCC2 | -3 | 57*
CCOC(=O)c1c(NC(=O)CSc2nc3c(c(=O)n(C)c(=O)n3C)n2CC)sc(C)c1C | -41 | 7
C=CCSc1nnc(NC(=O)CSc2nc3ccccc3o2)s1 | x | 11
CCOC(=O)C1=C(c2ccccc2)N(C)C(=O)NC1c1ccc(O)c(OC)c1 (stereo not drawn) | -7 | 50*
COC(=O)c1ccc(S(=O)(=O)N(Cc2cc3cc4c(cc3[nH]c2=O)OCO4)C2CCCCC2)cc1 | -20 | 21
CC(C)C(=O)N(c1ccc(F)cc1)C1C=CS(=O)(=O)C1 (stereo not drawn) | 25 | 23
C=CCOC(=O)C1=C(C)Nc2ncnn2C1c1cccs1 (stereo not drawn) | 29 | 23
CC1(C)CC(=O)C(Sc2nnc(-c3ccc(NS(C)(=O)=O)cc3)n2Cc2ccco2)C(=O)C1 | 8 | 18
COc1cccc(-c2nc(NCc3ccco3)c3ccccc3n2)c1O | 12 | 22
Cc1nc(N2CCN(C(=O)c3ccco3)CC2)c2c3c(sc2n1)CCCC3 | 8 | 53*
COC(=O)C(C)Oc1ccc(=O)[nH]n1 (stereo not drawn) | x | 15
CC(=O)Nc1ccc(S(=O)(=O)NC2(C(F)(F)F)NC(=O)N(C3CCCCC3)C2=O)cc1 (stereo not drawn) | 22 | 13
O=S1(=O)C=C(Sc2nnc(-c3ccccc3)o2)c2ccccc21 | 76* | 82
N#CC(c1ccc(Cl)cc1)c1ccc(Cl)nn1 (stereo not drawn) | 16 | 25
CC(O)/C=C/c1ccc2ccccc2n1 (stereo not drawn) | 31* | 37
Clc1ccccc1-c1ccc(CN2CCN(c3ccccc3)CC2)o1 | -9 | 5
CC(=O)Oc1ccc(NC(=O)Cc2ccccc2)cc1 | 14 | 58*
O=C(c1ccccc1)N1CCN(C(=O)c2ccncc2)CC1 | 16 | 51*
CCC(=O)OCCNc1cc(Sc2nc3ccccc3s2)c2nonc2c1[N+](=O)[O-] | 52* | x
O=C(c1ccc2c(c1)OCO2)N1CCN(c2ccc(F)cc2)CC1 | 4 | 5
Cc1ccc(-c2noc(CSc3ccccc3)n2)cc1 | 8 | 21
CC(=O)Nc1ccc(NC(=O)Oc2ccccc2)cc1 | -11 | 9
COc1ccc(CC(=O)Nc2ccc(N3CCN(c4ccc(OC)cc4)CC3)c(C#N)c2)cc1 | -26 | 53*
Cc1noc(C)c1C(=O)Nc1ccc2c(c1)CCC2 | x | 65*
SMILES | Yeast growth tox | Yeast eIF2B
CCOC(=O)N1CCN(C(=O)c2ccc(N3CCCC3=O)cc2)CC1 | 1 | 56*
CCC(=O)N1CCc2cc(S(=O)(=O)NC(C(=O)NCc3ccccc3)C(C)C)ccc21 (stereo not drawn) | 3 | 55*
O=c1[nH]ncc(NCCCO)c1Cl | 11 | 18
Cc1nc(N2CCC(C)CC2)c2nnn(Cc3ccccc3)c2n1 | -7 | x
CN1CCN(c2nc(N3CCN(CCO)CC3)nc3ccccc23)CC1 | -5 | 55*
O=C(Cc1ccc(F)cc1)N(c1ccc(F)cc1)C1C=CS(=O)(=O)C1 (stereo not drawn) | -1 | -26
COc1ccc(NC(=O)CSc2nnc(Cc3cccn3C)n2-c2ccc(C)cc2)cc1OC | -1 | 12
CCOC(=O)CNC(=O)C(NC(=O)C1CCC(C)CC1)C(C)CC (stereo not drawn) | -6 | 21
O=C(c1ccc2c3c(cccc13)CC2)N1CCN(c2ncccn2)CC1 | -2 | -5
CN(C)CCn1c(=O)n(Cc2ccco2)c(=O)c2c3c(sc21)CCCCC3 | 24 | x
CCOC(=O)c1[nH]cnc1C(=O)NC(C)C | 0 | x
CC1CCCCN1C(=O)CSc1nnc(CSc2ncccn2)n1C (stereo not drawn) | 27 | 2
CCn1c(SCC(=O)NCCc2ccc(F)cc2)nnc1-c1cccs1 | 13 | 19
CCOC(=O)C1CCN(S(=O)(=O)c2c(C)n[nH]c2C)CC1 | 9 | -6
CC(=O)/C=C(\C)Nc1ccc(-c2cnc(-c3ccccc3)o2)cc1 | -21 | 70*
O=C(c1ccc(Br)o1)N1CCCc2ccccc21 | -17 | 53*
Cc1cc(C)cc(NS(=O)(=O)c2ccc3[nH]c(=O)[nH]c3c2)c1 | 0 | 52*
COc1ccc(C(=O)Nc2nnc(-c3ccccc3)o2)cc1OC | 14 | 21
COc1cc2c(cc1NC(=S)Nc1cccc(C(F)(F)F)c1)oc1ccccc12 | 2 | 4
Cc1ccc(N=C2C(=S)N(c3ccc(C)cc3)C(=N)N2/N=C/c2ccc(Cl)cc2)cc1 | -3 | -6
CCN(CC(=O)N1CCN(C)CC1)S(=O)(=O)c1ccc(Cl)cc1 | -13 | 12
O=C(COC(=O)c1cnccn1)c1ccc2c(c1)CCCC2 | 27 | -17
c1ccc(SCc2nc(-c3ccccn3)no2)cc1 | 18 | 64*
COc1ccc(S(=O)(=O)N2CCC(C(=O)Nc3ccc4c(c3)OCCO4)CC2)cc1OC | 1 | 23
Cc1c(Cl)cccc1NC(=O)COc1ccc(S(=O)(=O)N2CCOCC2)cc1 | -23 | x
SMILES | Yeast growth tox | Yeast eIF2B
Cn1c(SCC(=O)NCc2ccccc2)nnc1C1CC1 | 7 | x
Cc1cccc(NC(=O)Cc2coc3ccc4ccccc4c23)n1 | 3 | 2
COc1ccc(C(=O)COC(=O)c2ccc(OC)c(OC)c2)cc1OC | -17 | 30
N#Cc1ccc(-c2ccco2)nc1SCc1ccccc1 | -12 | 19
CCCC(C(=O)NCc1ccco1)N(C(=O)CNS(=O)(=O)c1ccccc1)c1ccccc1OC (stereo not drawn) | -8 | 19
Cc1cc(S(=O)(=O)NC(C)C)ccc1OCC(=O)N1CCOCC1 | 18 | 19
Cc1cc(C)c(C(N)=O)c(Nc2cccc3ccccc23)n1 | -3 | x
O=[N+]([O-])CC(=Nc1ccc(Cl)cc1)N/N=C\c1oc(O)c2ccccc12 | 21 | 15
CCC(Sc1nc2sc(C(=O)OC)c(C)c2c(=O)n1N)C(=O)N(CC)CC (stereo not drawn) | -56 | 7
O=C(c1ccc(Cl)cc1)N1CCN(c2ccc(F)cc2)CC1 | 59* | 42
CC(C)CC(c1nnnn1C(C)C)N1CCN(c2ccccc2)CC1 (stereo not drawn) | -39 | 26
Cn1nnnc1SCCNC/C=C/c1ccccc1 | 13 | 13
Cc1ccc(-c2cc(NC(=O)CCl)n(-c3ccccc3)n2)cc1 | u | 31
C/C(N)=C(/C#N)C(=O)CN1CCCCC1 | 12 | 20
COC(=O)c1cc2occc2n1CC(=O)Nc1ccc(OC)c(OC)c1 | -2 | 60*
CCOC(=O)C1CCCN(c2nc(C)nc3c2oc2ccccc23)C1 (stereo not drawn) | -1 | 12
COC(=O)C1=C(N)c2c(F)cccc2C1(C#N)c1ccc(F)cc1 (stereo not drawn) | 8 | 14
Cc1cc(C)c(C)c(OCC(=O)NCc2nc(-c3ccccc3)no2)c1 | 10 | 21
COc1cc(S(=O)(=O)N2CCN=C2c2ccccc2)ccc1F | u | -20
COc1ccccc1-n1c(SCC(=O)Nc2cccc3ccccc23)nc(O)cc1=O | 22 | x
COc1ccc(C2=CSC3=NCCN23)cc1F | 7 | 65*
COc1ccc(C2C=C(c3ccc(Cl)cc3)Nc3nc(NC(C)=O)nn32)cc1 (stereo not drawn) | 19 | 1
CCOC(=O)C1CCN(C(=O)C2CCCCC2)CC1 | 2 | 41
COc1ccc(OC)c(N/C(C)=C/C(=O)c2ccc(C)o2)c1 | -2 | 56*
COc1ccccc1NC(=O)c1cc2ccccc2o/c1=N\O | 9 | 64*

Screening data deposited in PubChem BioAssay by PCMD.
